A word on the inhibition: it is the relative decrease from the control value, in per cent.

Data set [1] deals with SH-SY5Y. As to the kind of experiment: Neuroprotective activity against amyloid beta (1 to 42)-induced toxicity in human SH-SY5Y cells assessed as cell viability at 0.25 to 5 uM after 24 hrs by MTS assay. The class given is functional, cell-based. The method in brief: (§1)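 Aβ1-42 at 50 μM in sterile PBS pre-incubated 24 h at room temperature with 1, 5, 10 or 50 μM compound, then diluted 1:10 (5 μM Aβ final) onto SH-SY5Y cells. Cells seeded at 20 000/well in low-serum Optimem, 37 °C, 5% CO2, 24 h. Exposure a further 24 h in quadruplicate. MTS viability or LDH release read; assays repeated twice.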

Data set [2] concerns the target Amyloid-beta precursor protein (Homo sapiens) (UniProt P05067). Nature of the data set: Inhibition of amyloid beta (1 to 42) (unknown origin) aggregation assessed as appearance of less dense fiber at compound/protein ratio of 1/1 after 42 hrs by uranyl acetate staining-based transmission electron microscopy. The procedure, abridged: (§2)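 Samples prepared as for ThT: Aβ1-42 at 10 μM in 10 mM Tris-HCl, 100 mM NaCl pH 7.4, with or without compound at 10 or 100 μM. After 42 h, adsorbed 2 min onto carbon grids and negatively stained 45 s with 2% uranyl acetate. Imaged by TEM at 80 kV.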

Data set [3] shares this target. As to the kind of experiment: Inhibition of amyloid beta (1 to 42) (unknown origin) fibril formation assessed as extension of aggregation half life at compound/protein ratio of 10/1 after 42 hrs by ThT fluorescence assay relative to control. Details: Activity: scale not given: the % may be the effect or the level left. The method in brief:
(§3)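 Aβ1-42 (1 mM in 1% ammonia, diluted in buffer) added to a final 10 μM into 40 μM ThT in 10 mM Tris-HCl, 100 mM NaCl pH 7.4, with compound at 100, 50, 10 or 1 μM (0.5% DMSO), at room temperature. Ex/em 440/485 nm read for 42 h, in duplicate or triplicate, 2–4 runs. t1/2 and plateau F expressed relative to Aβ alone.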

Data set [4] shares this target. As to the kind of experiment: Inhibition of amyloid beta (1 to 42) (unknown origin) fibril formation assessed as extension of aggregation half life at compound/protein ratio of 1/1 after 42 hrs by ThT fluorescence assay relative to control. Details: Activity: scale not given: the % may be the effect or the level left. The procedure, abridged:
as §3

Data set [5] concerns the target T1, Islet amyloid polypeptide (Homo sapiens) (UniProt P10997).
T1 sequence (whole entry): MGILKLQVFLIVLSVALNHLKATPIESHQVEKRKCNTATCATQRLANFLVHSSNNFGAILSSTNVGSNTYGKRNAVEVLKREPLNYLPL
Nature of the data set: Inhibition of human IAPP fibril formation assessed as increase of aggregation half life at compound/protein ratio of 10/1 by ThT fluorescence assay.

Data set [6] deals with T1, Islet amyloid polypeptide (Homo sapiens). Nature of the data set: Inhibition of human IAPP fibril formation assessed as decrease in final fluorescence intensity at compound/protein ratio of 10/1 by ThT fluorescence assay.
For data set [7], the target named is Amyloid-beta precursor protein (Homo sapiens) (UniProt P05067). Nature of the data set: Inhibition of amyloid beta (1 to 42) (unknown origin) fibril formation assessed as extension of aggregation half life at compound/protein ratio of 0.1/1 after 42 hrs by ThT fluorescence assay relative to control. The method in brief:
as §3

A further data set relates to Plasma. Nature of the data set: Metabolic stability in 10% human plasma assessed as drug degradation at 1 uM after 24 hrs by HPLC analysis. The class given is ADME, cell-free. The procedure, abridged:
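Compounds taken from 40 μM DMSO stock to 1 μM in 10% human plasma/90% sterile PBS, held 24 h at 37 °C. Analysed by C18 HPLC with a 0–80% gradient (A: 0.1% TFA in water; B: 0.05% TFA in acetonitrile).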

Data set [8] concerns the target Amyloid-beta precursor protein (Homo sapiens) (UniProt P05067). Nature of the data set: Inhibition of amyloid beta (1 to 42) (unknown origin) fibril formation assessed as decrease in fluorescence plateau at compound/protein ratio of 1/1 after 42 hrs by ThT fluorescence assay relative to control. The procedure, abridged:
as §3

Data set [9] shares this target. Nature of the data set: Binding affinity to amyloid beta (1 to 42) (unknown origin) by SPR analysis. The method in brief: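 Aβ1-42 (0.05 μM in 10 mM sodium acetate pH 4.6) amine-coupled to an EDC/NHS-activated gold chip, then rinsed with 0.1% NH4OH to leave mainly monomer. Analytes in 150 mM PBS with 2% DMSO were injected at 12.5–200 μM for 1 min at 80 μL/min. DMSO solvent correction applied and the ethanolamine-blocked blank channel subtracted. Regeneration with 0.1% NH4OH.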
For orientation: Surface plasmon resonance follows binding to a sensor surface in real time, without labels.

For data set [10] the target is unchanged. Nature of the data set: Inhibition of amyloid beta (1 to 42) (unknown origin) aggregation assessed as scattered, short and scarce fiber formation at compound/protein ratio of 10/1 after 42 hrs by uranyl acetate staining-based transmission electron microscopy. The method in brief: as §2
The target is the same in data set [11]. As to the kind of experiment: Inhibition of amyloid beta (1 to 42) (unknown origin) fibril formation assessed as decrease in fluorescence plateau at compound/protein ratio of 0.1/1 after 42 hrs by ThT fluorescence assay relative to control. The note with it: concentration not given here. The procedure, abridged:
as §3

For data set [12] the target is unchanged. As to the kind of experiment: Inhibition of amyloid beta (1 to 42) (unknown origin) fibril formation at compound/protein ratio of 10/1, 1/1, 0.1/1 […] by ThT fluorescence assay.
For data set [13] the target is unchanged. As to the kind of experiment: Inhibition of amyloid beta (1 to 42) (unknown origin) fibril formation assessed as decrease in fluorescence plateau at compound/protein ratio of 10/1 after 42 hrs by ThT fluorescence assay relative to control. The note with it: concentration not given here. The procedure, abridged:
as §3

For data set [14], the system named is SH-SY5Y. As to the kind of experiment: Neuroprotective activity against amyloid beta (1 to 42)-induced toxicity in human SH-SY5Y cells assessed as reduction of cell death at 0.1 equiv after 24 hrs by MTS assay. Details: scale not given: the % may be the effect or the level left. The class given is functional. The method in brief:
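SH-SY5Y cells seeded at 20 000/well in low-serum Optimem, 24 h at 37°C, 5% CO2. Aβ1-42 at 50 μM in sterile PBS pre-incubated 24 h at room temperature with 1, 5, 10 or 50 μM inhibitor, or without inhibitor. The mix was diluted 1:10 into Optimem (5 μM Aβ final) and added to cells in quadruplicate. After a further 24 h, viability was read by MTS. Assay run twice.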
(Tetrazolium assays rely on reduction of a dye to a coloured formazan, in cell work by metabolically active cells.)

The target in data set [15] is Amyloid-beta precursor protein (Homo sapiens) (UniProt P05067). Nature of the data set: Inhibition of amyloid beta (1 to 42) (unknown origin) aggregation assessed as appearance of glubular aggregation at compound/protein ratio of 1/1 after 42 hrs by transmission electron microscopy. The procedure, abridged: as §2
Chain of Amyloid-beta precursor protein (Homo sapiens) (P05067 whole entry): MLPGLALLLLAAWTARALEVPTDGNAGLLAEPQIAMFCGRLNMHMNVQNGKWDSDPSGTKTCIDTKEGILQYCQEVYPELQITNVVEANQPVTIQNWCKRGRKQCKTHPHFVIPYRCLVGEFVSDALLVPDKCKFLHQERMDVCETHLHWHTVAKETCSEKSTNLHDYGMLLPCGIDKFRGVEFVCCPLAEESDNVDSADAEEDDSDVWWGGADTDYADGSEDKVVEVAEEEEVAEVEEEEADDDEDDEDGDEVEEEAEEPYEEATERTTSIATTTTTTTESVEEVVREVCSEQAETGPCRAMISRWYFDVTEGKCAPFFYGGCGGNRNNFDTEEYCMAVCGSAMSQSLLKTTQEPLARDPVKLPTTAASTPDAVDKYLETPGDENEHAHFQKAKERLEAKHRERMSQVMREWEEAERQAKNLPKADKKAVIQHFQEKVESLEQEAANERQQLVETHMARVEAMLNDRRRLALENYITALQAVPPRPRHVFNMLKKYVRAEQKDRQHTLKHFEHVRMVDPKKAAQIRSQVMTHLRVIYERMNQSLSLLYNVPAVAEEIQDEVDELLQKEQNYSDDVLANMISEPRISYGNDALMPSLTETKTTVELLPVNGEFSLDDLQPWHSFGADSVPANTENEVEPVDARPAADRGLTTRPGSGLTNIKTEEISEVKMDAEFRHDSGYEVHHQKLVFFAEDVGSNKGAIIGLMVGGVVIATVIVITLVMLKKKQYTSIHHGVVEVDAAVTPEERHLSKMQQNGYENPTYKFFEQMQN
In data set [16] the test system is SH-SY5Y. Nature of the data set: Neuroprotective activity against amyloid beta (1 to 42)-induced membrane damage in human SH-SY5Y cells at 0.1 to 5 uM after 24 hrs by LDH assay. The class given is functional, cell-based. The procedure, abridged:
as §1

Data set [17] addresses Amyloid-beta precursor protein (Homo sapiens) (UniProt P05067). As to the kind of experiment: Inhibition of amyloid beta (1 to 42) (unknown origin) fibril formation after 42 hrs by ThT fluorescence assay. The procedure, abridged: as §3
For data set [18] the target is unchanged. Nature of the data set: Inhibition of amyloid beta (1 to 42) (unknown origin) aggregation after 42 hrs by uranyl acetate staining-based transmission electron microscopy. The procedure, abridged:
as §2

SMILES strings stand for the structures. The source made the active and inactive calls. The rule behind the calls is not given here.

For `COc1ccc(NC(C)=O)cc1C(=O)NNC(=O)[C@H](CCCCN)NC(=O)CCOC[C@H]1OC(OCCCNC(=O)[C@@H](NC(=O)[C@H](C)N)C(C)C)[C@H](O)[C@@H](O)[C@@H]1O` (mixture of isomers), the outcome in the data set on SH-SY5Y [1] and in the data set on SH-SY5Y [16] was Active. In addition, the inhibition result in data set [2], in data set [3], in data set [10], in data set [12] and in data set [15] was “Active” each time. The Activity in data set [4] was 148%; in data set [9] it was “Dose-dependent effect”; in the data set with SH-SY5Y [14] it was 75%. Also, the inhibition result in data set [5], in [6] and in [7] was “inactive” each time. In addition, the Stability result in the data set with Plasma is “Stable”. In addition, the values for the inhibition in data set [8] (concentration not given here), in data set [11] and in data set [13] were 29%, 23% and 87%, respectively.

As for `COc1ccc(NC(C)=O)cc1C(=O)NNC(=O)[C@@H](NC(=O)CCOC[C@H]1OC(OCCCNC(=O)[C@@H](NC(=O)[C@H](C)N)C(C)C)[C@H](O)[C@@H](O)[C@@H]1O)C(C)C` (mixture of isomers), the Activity in data set [3] worked out at 325%; in [4] it was 155%. The inhibition result in data set [8] is “inactive”. The inhibition in data set [13] was found to be 31%.

In the case of `COc1ccc(NC(C)=O)cc1C(=O)NNC(=O)[C@@H](NC(=O)CCOC[C@H]1OC(OCCCNC(=O)[C@@H](NC(=O)[C@H](C)N)C(C)C)[C@H](OCc2ccccc2)[C@@H](OCc2ccccc2)[C@@H]1OCc1ccccc1)C(C)C` (mixture of isomers), the inhibition entry in [17] and in [18] was “inactive” in each case.

In the case of `COc1ccc(NC(C)=O)cc1C(=O)NNC(=O)[C@H](CCCCNC(=O)OCc1ccccc1)NC(=O)CCOC[C@H]1OC(OCCCNC(=O)[C@@H](NC(=O)[C@H](C)N)C(C)C)[C@H](OCc2ccccc2)[C@@H](OCc2ccccc2)[C@@H]1OCc1ccccc1` (mixture of isomers), the inhibition result in data set [17] and in [18] was “inactive” each time.

As to `COc1ccc(NC(C)=O)cc1C(=O)NNC(=O)[C@H](CCCCNC(=O)OCc1ccccc1)NC(=O)CCOC[C@H]1OC(OCCCNC(=O)[C@@H](NC(=O)[C@H](C)NC(=O)OC(C)(C)C)C(C)C)[C@H](OCc2ccccc2)[C@@H](OCc2ccccc2)[C@@H]1OCc1ccccc1` (mixture of isomers), the inhibition entry in data set [17] and in data set [18] was “inactive” each time.

(Values after ChEMBL document CHEMBL3792330, “Designed Glycopeptidomimetics Disrupt Protein-Protein Interactions Mediating Amyloid β-Peptide Aggregation and Restore Neuroblastoma Cell Viability” (J Med Chem, 2016).)
